Shown are actives, neighbours in structure and some others; about 2.6% of the full set was active somewhere.
HTRA1 inhibitor – HTRA1 (human) protease inhibition; recombinant HTRA1, FP-rhodamine activity-based probe, fluorescence polarization; Q92743; inhibition, % at 5.96 µM; 340,000 tested, 0.5% active; in the data active means inhibition above about 36%;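 further: 0% = enzyme with DMSO and 100% = wells lacking enzyme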
TCR-CD3 inh – blocks the human TCR-CD3 interaction; TAMRA-labeled TCR probe fluorescence, biochemical; inhibition, % at 9.4 µM; 360,000 tested, 0.37% active; in the data active means inhibition above about 19%;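 further: recombinant mutant TCR 2C K166C tagged with TAMRA read by polarization; 0% = receptor in buffer alone and 100% = receptor with positive control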
PRMT1 inh – blocks human protein arginine methyltransferase 1; Q99873; recombinant PRMT1, activity-based probe fluorescence polarization; inhibition, % at 2.79 µM; 370,000 tested, 1.3% active; AID 652257;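 active means inhibition above about 21% made by adding two undisclosed values, limit read from the data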
SIAE inh – blocks human sialic acid acetylesterase; inhibition, % at 9.66 µM; 370,000 tested, 0.69% active; Q9HAT2; AID 1053197; SIAE FP-Rh probe binding, fluorescence polarization;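 active means inhibition above a cutoff: mean of compounds within the control limits plus 3 SD of those, cut at about 17% in these data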;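 further: 0% = plate median of compound wells and 100% = probe without SIAE protein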
mABHD4 FP – inhibits mouse alpha/beta hydrolase domain 4 | purified mABHD4, FP-Rh probe fluorescence polarization | inhibition, % at 8.92 µM | 370,000 tested, 0.54% active | AID 720543;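 active means inhibition exceeding the mean over every tested compound plus 3 SD, cut at about 30% in these data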;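 further: 0% = plate median of compound wells and 100% = S159A mutant with DMSO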
Target sequence (Q8VD66 whole entry, looked up, the tested form may be a part): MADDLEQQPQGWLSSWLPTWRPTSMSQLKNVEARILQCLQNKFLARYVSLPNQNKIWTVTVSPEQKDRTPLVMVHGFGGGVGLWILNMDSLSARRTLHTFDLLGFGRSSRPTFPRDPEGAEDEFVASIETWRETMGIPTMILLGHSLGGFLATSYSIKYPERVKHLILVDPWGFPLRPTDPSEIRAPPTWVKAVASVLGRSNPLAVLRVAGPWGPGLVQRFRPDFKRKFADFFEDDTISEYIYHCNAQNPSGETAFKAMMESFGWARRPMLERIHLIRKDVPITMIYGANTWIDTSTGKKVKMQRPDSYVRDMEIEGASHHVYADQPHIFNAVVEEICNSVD
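Assay system: Wild-type mouse ABHD4 protein | Medium: HEPES pH 7.0 buffer, 150 mM NaCl, 0.01% Pluronic F-127 | Incubation: Enzyme–compound pre-incubation 45 min, then probe 60 min, both 25 °C | Technique: Fluorescence polarization with parallel and perpendicular emission, 525/598 nm | Evaluation: % inhibition of FP-Rh probe binding versus controls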
PRMT1 confirm – PRMT1 (human) inhibition, FP confirmation. shares compounds with PRMT1 inh. 3,300 tested, 42% active. recombinant His-PRMT1, activity-based probe fluorescence polarization. inhibition, % at 2.79 µM. AID 687036;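 active means mean inhibition across replicates above the hit cutoff derived for the earlier primary screen, cut at about 22% in these data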
Numbers without * were called inactive; · = no result given.

SMILES	HTRA1 inhibitor	TCR-CD3 inh	PRMT1 inh	SIAE inh	mABHD4 FP	PRMT1 confirm
O=C(O)c1cc2ccccc2c2c1C(=O)c1ccccc1-2	1	3	0	-1	3	·
C[C@@H]1CN([C@H](C)CO)C(=O)c2cc(Br)cnc2O[C@H]1CN(C)C(=O)Nc1ccccc1F	1	-1	0	6	-6	·
CCC(=O)Oc1ccc2c(c1)O/C(=C\c1ccco1)C2=O	·	-1	63*	2	19	20
Cc1cccc(C)c1-n1nnnc1C1(C)CCC(=O)N1Cc1cccnc1 (stereo unspecified)	·	3	-1	3	0	·
CCCCc1c(O)nc(SCC(=O)c2ccccc2)[nH]c1=O	-3	-4	40*	1	3	38*
N#Cc1c(-c2ccccc2)cc(-c2ccccc2)nc1SCCC(=O)O	-32	-8	4	-24	-6	·
Cc1ccc(NC(=O)CC2SC(=O)NC2=O)cc1 (stereo unspecified)	-7	0	56*	-4	-14	76*
Cc1ccc(C)c(NC(=S)N2CCC(C(=O)c3ccc(F)cc3)CC2)c1	2	-3	4	5	2	·
Cc1ccc(/C=C/C(=O)NCc2cccs2)cc1	-2	7	-4	-10	-10	·
N#CSCC(=O)c1cccc2ccccc12	-13	-3	60*	-5	3	47*
Cc1c(Cl)cnc(NC(=O)COC(=O)[C@H](C)NC(=O)c2ccccc2)c1Cl	1	5	9	-3	10	·
Cc1cc(C)n(-c2ccc(C(=O)O)cc2)n1	5	-12	4	-9	-7	·
CCCCn1nc(C(=O)N(CC)CC(=O)Nc2c(F)cccc2F)c2ccccc2c1=O	-2	-4	3	8	-3	·
Oc1c(C=Nc2ccccc2)sc2ccccc12	-6	-11	59*	-9	-11	32*
O=C(NC(=S)Nc1ccc2[nH]c(=O)[nH]c2c1)c1ccccc1F	-4	-8	0	-6	-9	·
COc1ccc(OC)c(N=c2ssnc2Cl)c1	13	3	75*	2	13	81*
O=C(CCN1C(=O)/C(=C/c2ccccc2)SC1=S)NC1CCS(=O)(=O)C1 (stereo unspecified)	-1	4	-3	5	-4	·
COc1ccc(S[C@]2(C(=O)N3CCN(C(C)=O)CC3)CC(=O)N(C(=O)C3CC3)[C@@H]2c2ccc(OC)cc2)cc1	·	·	53*	1	3	44*
COc1ccccc1C(=O)NNC(=O)c1cc2ccccc2cc1O	14	12	1	5	29	·
CCCCN1CC(COCc2ccccc2)Oc2cccc(Sc3ccc(OC)c(OC)c3)c2S1(=O)=O (stereo unspecified)	·	0	-4	-4	-7	·
CCN(CC)C(=O)/C=C/c1ccccc1	3	-1	6	1	-15	·
CCOC(=O)CNC(=O)Cn1cnc2c(cnn2-c2ccc(C)cc2)c1=O	5	-5	76*	-3	3	3
Cc1nnc(NC(=O)C2CC(=O)N(c3ccc4c(c3)OCCO4)C2)s1 (stereo unspecified)	3	0	-5	-4	1	·
C=CCSc1nnc(N2C(=O)C(O)=C(C(=O)c3ccco3)C2c2ccccc2F)s1 (stereo unspecified)	-14	-7	27*	-2	1	10
Cc1ccc(/C=C/C(=O)N2CC(C)CC(C)C2)o1 (stereo unspecified)	-5	-5	40*	-1	2	19
SMILES	HTRA1 inhibitor	TCR-CD3 inh	PRMT1 inh	SIAE inh	mABHD4 FP	PRMT1 confirm
O=C(COc1ccccc1)Nc1nc(-c2ccncc2)cs1	-13	-5	35*	-7	-11	34*
COC(=O)c1ccc2nc(-c3ccc(F)cc3)c(Cc3ccc(OC)cc3C)n2c1	·	-7	3	-4	-4	·
Nc1nc(SCC(=O)c2cc3ccccc3o2)n[nH]1	-2	-3	71*	-1	-2	13
CCOC(=O)c1c(-c2ccc(C)o2)csc1NC(=O)CSc1nncs1	-14	1	4	-4	-3	·
COc1ccc(-c2nc(-c3ccccc3)c(-c3cc([N+](=O)[O-])ccc3C)[nH]2)cc1OC	0	6	-3	3	4	·
N#Cc1c(SCC(=O)Nc2ccc(Cl)cc2Cl)sc2c(O)cc(=O)[nH]c12	-27	13	30*	-12	-2	4
CCCCOCC1CN(Cc2ccccc2OC)S(=O)(=O)c2cc(Cl)ccc2O1 (stereo unspecified)	·	3	-5	-8	-11	·
CCN1C(=O)/C(=C/c2ccc(C)o2)N(C)C1=S	-5	-6	45*	0	6	1
C=CCn1c(SCC(=O)Nc2ccc(Br)cc2)nc(O)c(CC)c1=O	1	-4	53*	-2	-9	16
O=C(Sc1ccc(Cl)cc1)c1ccccn1	3	-5	47*	8	10	44*
CNc1ccc(S(=O)(=O)NCC(=O)NCCCc2ccccc2)cc1[N+](=O)[O-]	2	4	27*	5	8	34*
COc1ccc(C(=O)NN2C(=O)C3C4C=CC(O4)C3C2=O)cc1 (stereo unspecified)	5	4	49*	0	-4	11
O=C(Nc1cccc(Cl)c1Cl)C1CCCC1	2	7	-1	-1	1	·
O=[N+]([O-])c1ccc(O)c(C=Nc2ccc3c(c2)OCO3)c1	10	-5	10	4	7	·
COCCN1CCN(C(=O)C2CCC(=O)N(CCc3ccccc3)C2)CC1 (stereo unspecified)	0	-1	1	4	0	·
O=C(Nc1ccccc1)N1CCc2scc[n+]2-c2ccccc21	4	0	56*	2	2	19
CCn1c(C(=O)O)c(CC(=O)N(C)c2ccc(OC)cc2OC)c2ccccc21	-6	-1	1	4	-4	·
CN1C(C(=O)Nc2cccc(O)c2)=CC(c2ccco2)=NS1(=O)=O	-1	-4	3	-2	3	·
CCc1sc(C(C2C(=O)CC(C)(C)CC2=O)C2C(=O)CC(C)(C)CC2=O)cc1[N+](=O)[O-]	-4	5	48*	0	9	50*
CC(C)c1ccc(N2C(=O)CC(Sc3ncn[nH]3)C2=O)cc1 (stereo unspecified)	-9	5	61*	0	-1	64*
CCOc1cccc(N2C(=O)CC(N3CCC(C(N)=O)(N4CCCCC4)CC3)C2=O)c1 (stereo unspecified)	-2	5	40*	0	-5	0
Cc1ccc(C2(C)NC(=O)N(CC(=O)Nc3nc(-c4ccccn4)cs3)C2=O)cc1 (stereo unspecified)	-2	-13	26*	8	-27	38*
Cc1ccc(-c2csc(Nc3ccc(S(N)(=O)=O)cc3)n2)o1	-2	-1	72*	7	-5	40*
Cc1ccc(NC(=O)/C(=C\c2ccc([N+](=O)[O-])cc2)NC(=O)c2ccccc2)cc1	-7	-2	3	-16	-10	·
